Calls of active or inactive are those of the source. No cut-off for these calls is given here.
Assays:
Rattus norvegicus [1] = assay: Plasma concentration was evaluated for corresponding carboxylic acid metabolite at 100 mg/kg dose peroral administration in rats after 20 min; type: functional, organism-based; design: dose 100 mg/kg
Procedure, shortened: (§1)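 Rats dosed by oral gavage, 100 mg/kg suspended in 0.2% methylcellulose (4 mL/kg). Blood taken from lateral tail vein, plasma separated. Proteins precipitated with 2 volumes methanol before reversed-phase HPLC, or plasma acidified and ether-extracted for normal-phase HPLC. Parent hydroxamate and carboxylic acid metabolite measured. Average of four determinations with range.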

Rattus norvegicus [2] = assay: Plasma concentration was evaluated for corresponding carboxylic acid metabolite at 100 mg/kg dose peroral administration in rats after 60 min; type: functional, organism-based; design: dose 100 mg/kg; procedure, shortened: as §1
Rattus norvegicus [3] = assay: Plasma concentration was evaluated for corresponding hydroxamic acid metabolite at 100 mg/kg dose peroral administration in rats after 20 min; type: functional, organism-based; design: dose 100 mg/kg; procedure, shortened: as §1
Rattus norvegicus [4] = assay: Plasma concentration was evaluated for corresponding hydroxamic acid metabolite at 100 mg/kg dose peroral administration in rats after 60 min; type: functional, organism-based; design: dose 100 mg/kg; procedure, shortened: as §1
[5] = molecular target: T1, Polyunsaturated fatty acid 5-lipoxygenase (Rattus norvegicus, UniProt P12527); assay: In vitro inhibitory activity against 5-lipoxygenase in rat RBL-1 cells; type: cell-based
T1 sequence (P12527 whole entry): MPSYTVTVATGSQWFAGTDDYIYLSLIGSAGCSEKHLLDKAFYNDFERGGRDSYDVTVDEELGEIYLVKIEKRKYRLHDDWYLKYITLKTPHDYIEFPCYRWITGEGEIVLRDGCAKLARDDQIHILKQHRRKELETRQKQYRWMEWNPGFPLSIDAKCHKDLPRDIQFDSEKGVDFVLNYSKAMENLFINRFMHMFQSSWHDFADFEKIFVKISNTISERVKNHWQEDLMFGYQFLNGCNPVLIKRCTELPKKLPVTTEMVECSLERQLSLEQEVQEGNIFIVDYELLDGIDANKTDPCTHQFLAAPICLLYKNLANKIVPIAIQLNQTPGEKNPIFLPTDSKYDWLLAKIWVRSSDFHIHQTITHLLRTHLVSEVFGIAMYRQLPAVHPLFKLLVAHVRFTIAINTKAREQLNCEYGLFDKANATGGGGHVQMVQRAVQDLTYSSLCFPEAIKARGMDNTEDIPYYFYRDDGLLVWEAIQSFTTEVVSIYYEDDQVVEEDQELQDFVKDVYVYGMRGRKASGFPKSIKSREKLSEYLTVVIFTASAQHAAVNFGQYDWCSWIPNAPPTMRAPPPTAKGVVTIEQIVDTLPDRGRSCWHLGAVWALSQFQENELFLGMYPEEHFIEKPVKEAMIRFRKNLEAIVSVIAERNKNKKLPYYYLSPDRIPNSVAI
Procedure, shortened: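 RBL-1 cell homogenate, 20000g supernatant (from 6 × 10^4 cells) in 200-μL incubations with 2% DMSO vehicle and varied inhibitor concentrations. Reaction started with radiolabeled arachidonic acid, stopped by acidification and ether extraction. Products separated from substrate by TLC and counted by scintillation. Triplicate incubations, compared against mean of vehicle controls (n = 8). IC50 with 95% confidence limits from linear regression of % inhibition vs log concentration.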

Rattus norvegicus [6] = assay: Inhibition of leukotriene biosynthesis was determined in vivo with the rat peritoneal anaphylaxis model administered perorally at 100 mg/kg; not significant; type: functional, organism-based; design: dose 100 mg/kg
Procedure, shortened: (§2)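 Fasted male Sprague-Dawley rats sensitized ip with rabbit anti-BSA in PBS pH 7.1, then challenged ip 3 h later with BSA (4 mg) in PBS containing 30 mM L-cysteine. Compound in 0.2% methylcellulose given by gavage 1 h before challenge; 6–8 rats per group. Peritoneal fluid collected 15 min after challenge, LTC4 measured by RIA. % inhibition vs control mean, ± SEM; significance at […].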

Rattus norvegicus [7] = assay: Inhibition of leukotriene biosynthesis was determined in vivo with the rat peritoneal anaphylaxis model administered perorally at 100 mg/kg; type: functional; conditions: route oral; procedure, shortened: as §2
Rattus norvegicus [8] = assay: Inhibition of leukotriene biosynthesis was determined in vivo with the rat peritoneal anaphylaxis model administered perorally at 100 mg/kg *p > 0.05; type: functional; conditions: route oral; procedure, shortened: as §2

With `CC(C)Cc1ccc(CCC(=O)N(C)O)cc1` the Concentration (Rattus norvegicus [1]) was 349 µM, the Concentration (Rattus norvegicus [2]) was 80 µM and the Concentration (Rattus norvegicus [3]) was less than 10 µM. It also gave a Concentration (Rattus norvegicus [4]) of less than 10 µM.
`CC(C)Cc1ccc(/C=C/C(=O)N(C)O)cc1` was tested, and the Concentration (Rattus norvegicus [1]) was 1.9 µM, the Concentration (Rattus norvegicus [2]) was 4.5 µM and the Concentration (Rattus norvegicus [3]) was less than 4 µM. It also gave a Concentration (Rattus norvegicus [4]) of less than 4 µM.
`CC(C)Cc1ccc(C(C)C(=O)N(O)C(C)C)cc1` (stereo not drawn) was tested, and the Concentration (Rattus norvegicus [1]) was less than 4 µM, the Concentration (Rattus norvegicus [2]) was less than 4 µM and the Concentration (Rattus norvegicus [3]) was less than 4 µM. The Concentration (Rattus norvegicus [4]) was less than 4 µM.
`Cc1cc(C)c(-c2ccc(/C=C/C(=O)N(C)O)cc2)c(C)c1` was tested, and the IC50 [5] was 22 nM and the inhibition (Rattus norvegicus [6]) was “inactive”.
`Cc1cc(C)c(-c2ccc(C(=O)N(C)O)cc2)c(C)c1` gave an IC50 [5] of 60 nM and an inhibition in vivo at 100 mg/kg (Rattus norvegicus [7]) of 41%.
`CCCCOc1ccc(C(C)C(=O)N(C)O)cc1` (stereo not drawn) was tested, and the IC50 [5] was 730 nM, the Concentration (Rattus norvegicus [1]) was 40 µM and the Concentration (Rattus norvegicus [2]) was 50 µM. It also gave a Concentration (Rattus norvegicus [3]) of 38 µM, a Concentration (Rattus norvegicus [4]) of 13 µM and an inhibition in vivo at 100 mg/kg (Rattus norvegicus [7]) of 62%.
Work on `CC(C(=O)N(C)O)c1ccc(OCc2ccccc2)cc1` (stereo not drawn) yielded an IC50 [5] of 280 nM, a Concentration (Rattus norvegicus [1]) of 16 µM and a Concentration (Rattus norvegicus [2]) of 51 µM. It also gave a Concentration (Rattus norvegicus [3]) of 8.4 µM, a Concentration (Rattus norvegicus [4]) of 7.9 µM and an inhibition in vivo at 100 mg/kg (Rattus norvegicus [7]) of 62%.
`Cc1cc(C)c(-c2ccc(C(=O)NO)cc2)c(C)c1` was tested, and the inhibition (Rattus norvegicus [6]) was “inactive”.
In the case of `CC(C)Cc1ccc(C(=O)N(C)O)cc1`, the Concentration (Rattus norvegicus [1]) is reported as 432 µM, the Concentration (Rattus norvegicus [2]) is reported as 404 µM and the Concentration (Rattus norvegicus [3]) is reported as less than 5 µM. The Concentration (Rattus norvegicus [4]) was less than 5 µM.
Compound `CC(C)Cc1ccc(C(C)(C)C(=O)N(C)O)cc1` has a Concentration (Rattus norvegicus [1]) of 9.3 µM, a Concentration (Rattus norvegicus [2]) of less than 1 µM and a Concentration (Rattus norvegicus [3]) of 5.8 µM. The Concentration (Rattus norvegicus [4]) was less than 1 µM.
In the case of `COc1ccc2cc(C(C)C(=O)N(C)O)ccc2c1` (stereo not drawn), the IC50 [5] is reported as 410 nM, the Concentration (Rattus norvegicus [1]) is reported as 3 µM and the Concentration (Rattus norvegicus [2]) is reported as 4 µM. The Concentration (Rattus norvegicus [3]) was 1.7 µM, the Concentration (Rattus norvegicus [4]) was 1.3 µM and the inhibition in vivo at 100 mg/kg (Rattus norvegicus [7]) was 52%.
Work on `CC(C)Cc1ccc(C(C)C(=O)N(C)O)cc1` (stereo not drawn) yielded an IC50 [5] of 980 nM, a Concentration (Rattus norvegicus [1]) of 41 µM and a Concentration (Rattus norvegicus [2]) of 36 µM. It also gave a Concentration (Rattus norvegicus [3]) of 32 µM, a Concentration (Rattus norvegicus [4]) of 14 µM and an inhibition in vivo at 100 mg/kg (Rattus norvegicus [7]) of 65%.
In the case of `CN(O)C(=O)c1ccc2ccccc2c1`, the inhibition (Rattus norvegicus [6]) is reported as “inactive”.
`CN(O)C(=O)/C=C/c1ccc2ccccc2c1` gave an inhibition in vivo at 100 mg/kg (Rattus norvegicus [8]) of 66%.
Work on `CC(C)Cc1ccc(C(C)C(=O)NO)cc1` (stereo not drawn) [IBUPROXAM] yielded an IC50 [5] of 4840 nM, a Concentration (Rattus norvegicus [1]) of 114 µM and a Concentration (Rattus norvegicus [2]) of 146 µM. The Concentration (Rattus norvegicus [3]) was 49 µM, the Concentration (Rattus norvegicus [4]) was 27 µM and the inhibition (Rattus norvegicus [6]) was “inactive”.
`CC(C)Cc1ccc(C(C(=O)N(C)O)C(C)C)cc1` (stereo not drawn) gave a Concentration (Rattus norvegicus [1]) of 3.7 µM, a Concentration (Rattus norvegicus [2]) of 7.5 µM and a Concentration (Rattus norvegicus [3]) of 5 µM. It also gave a Concentration (Rattus norvegicus [4]) of 7.9 µM.
Compound `CC(C)Oc1ccc(C(C)C(=O)N(C)O)cc1` (stereo not drawn) has an IC50 [5] of 3700 nM, a Concentration (Rattus norvegicus [4]) of 38 µM and an inhibition in vivo at 100 mg/kg (Rattus norvegicus [7]) of 67%.
`CC(C)Cc1ccc(CC(=O)N(C)O)cc1` was tested, and the Concentration (Rattus norvegicus [1]) was 162 µM, the Concentration (Rattus norvegicus [2]) was 138 µM and the Concentration (Rattus norvegicus [3]) was 46 µM. The Concentration (Rattus norvegicus [4]) was 12 µM.

— ChEMBL document CHEMBL1123650, “In vivo characterization of hydroxamic acid inhibitors of 5-lipoxygenase” (J Med Chem, 1987)
